Laboratory results reported in ChEMBL document CHEMBL1143592, “N-terminal sugar conjugation and C-terminal Thr-for-Thr(ol) exchange in radioiodinated Tyr3-octreotide: effect on cellular ligand trafficking in vitro and tumor accumulation in vivo” (J Med Chem, 2005).
Each block holds one compound with its values, some of them ahead of it.

Legend:
Type in all cases: cell-based
[1] = target: T1, Somatostatin receptor type 3 (Homo sapiens, UniProt P32745); assay: In vitro inhibition of [125I][Leu8,D-Trp22,Tyr25] somatostatin 28 binding to human somatostatin receptor type 3 expressed in CCL39 cells; (n=4)
T1 sequence (P32745 whole entry): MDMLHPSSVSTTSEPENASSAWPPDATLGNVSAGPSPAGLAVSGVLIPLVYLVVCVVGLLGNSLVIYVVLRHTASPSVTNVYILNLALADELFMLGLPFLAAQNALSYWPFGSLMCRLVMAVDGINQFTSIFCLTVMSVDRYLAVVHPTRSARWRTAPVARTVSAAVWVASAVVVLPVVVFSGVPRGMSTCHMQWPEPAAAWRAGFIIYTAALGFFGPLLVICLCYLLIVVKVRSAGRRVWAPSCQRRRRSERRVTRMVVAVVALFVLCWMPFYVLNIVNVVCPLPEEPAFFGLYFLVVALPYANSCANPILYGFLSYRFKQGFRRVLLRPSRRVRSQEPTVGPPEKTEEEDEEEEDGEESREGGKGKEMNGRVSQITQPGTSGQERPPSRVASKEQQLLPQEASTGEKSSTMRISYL
Outline: (§1)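 Receptor autoradiography on sections of cell membrane pellets from CHO-K1 (sst1, sst5) or CCL39 (sst2–4) cells stably expressing the human subtype. Full displacement of [125I][Leu8,D-Trp22,Tyr25]somatostatin 28 by unlabeled peptide, 0.1–1000 nM, with somatostatin 28 run in parallel as control. IC50 derived by computer-assisted image analysis, quantified against cross-calibrated [125I] tissue standards.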

[2] = target: T2, Somatostatin receptor type 1 (Homo sapiens, UniProt P30872); assay: In vitro inhibition of [125I][Leu8,D-Trp22,Tyr25] somatostatin 28 binding to human somatostatin receptor type 1 expressed in CHO-K1 cells; (n=7); outline: as §1
T2 sequence (P30872 whole entry): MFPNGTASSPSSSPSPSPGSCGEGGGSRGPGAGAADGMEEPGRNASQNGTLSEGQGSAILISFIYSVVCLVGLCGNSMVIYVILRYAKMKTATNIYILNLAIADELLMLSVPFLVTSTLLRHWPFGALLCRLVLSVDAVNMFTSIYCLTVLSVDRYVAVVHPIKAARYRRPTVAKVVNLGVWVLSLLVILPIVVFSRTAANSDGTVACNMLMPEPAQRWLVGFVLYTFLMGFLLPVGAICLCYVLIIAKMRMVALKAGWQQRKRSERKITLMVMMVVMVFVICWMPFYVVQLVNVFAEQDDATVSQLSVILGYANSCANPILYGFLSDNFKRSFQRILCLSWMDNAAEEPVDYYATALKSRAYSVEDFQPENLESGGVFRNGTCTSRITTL

[3] = target: Somatostatin receptor type 5 (Homo sapiens, UniProt P35346); assay: In vitro inhibition of [125I][Leu8,D-Trp22,Tyr25] somatostatin 28 binding to human somatostatin receptor type 5 expressed in CHO-K1 cells; (n=6)
Chain of Somatostatin receptor type 5 (P35346 whole entry): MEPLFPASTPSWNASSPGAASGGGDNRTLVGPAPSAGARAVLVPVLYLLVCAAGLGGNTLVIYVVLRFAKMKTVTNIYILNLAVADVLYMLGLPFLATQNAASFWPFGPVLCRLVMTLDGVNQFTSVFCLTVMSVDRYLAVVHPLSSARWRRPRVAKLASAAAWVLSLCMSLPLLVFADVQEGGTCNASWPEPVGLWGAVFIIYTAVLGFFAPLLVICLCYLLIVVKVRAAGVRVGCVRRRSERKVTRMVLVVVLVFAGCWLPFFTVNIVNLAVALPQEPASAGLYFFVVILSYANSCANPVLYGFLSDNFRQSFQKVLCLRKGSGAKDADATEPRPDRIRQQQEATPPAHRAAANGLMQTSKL

[4] = target: T3, Somatostatin receptor type 4 (Homo sapiens, UniProt P31391); assay: In vitro inhibition of [125I][Leu8,D-Trp22,Tyr25] somatostatin 28 binding to human somatostatin receptor type 4 expressed in CCL39 cells; (n=6)
T3 sequence (P31391 whole entry): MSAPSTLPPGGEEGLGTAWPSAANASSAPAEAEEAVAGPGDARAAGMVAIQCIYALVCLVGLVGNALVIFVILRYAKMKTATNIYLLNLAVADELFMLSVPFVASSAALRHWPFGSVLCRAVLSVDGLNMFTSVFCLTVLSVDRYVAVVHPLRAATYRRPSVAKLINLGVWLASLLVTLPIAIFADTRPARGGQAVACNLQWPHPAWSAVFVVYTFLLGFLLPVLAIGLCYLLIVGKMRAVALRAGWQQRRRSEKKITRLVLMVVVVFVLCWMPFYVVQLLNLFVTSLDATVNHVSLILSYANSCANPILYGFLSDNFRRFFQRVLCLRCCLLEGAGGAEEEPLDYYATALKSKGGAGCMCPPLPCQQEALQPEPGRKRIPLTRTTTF

[5] = target: Somatostatin receptor type 2 (Homo sapiens, UniProt P30874); assay: Relative effective concentration against human somatostatin receptor type 2 expressed in CHO cells; (n=3)
Chain of Somatostatin receptor type 2 (P30874 whole entry): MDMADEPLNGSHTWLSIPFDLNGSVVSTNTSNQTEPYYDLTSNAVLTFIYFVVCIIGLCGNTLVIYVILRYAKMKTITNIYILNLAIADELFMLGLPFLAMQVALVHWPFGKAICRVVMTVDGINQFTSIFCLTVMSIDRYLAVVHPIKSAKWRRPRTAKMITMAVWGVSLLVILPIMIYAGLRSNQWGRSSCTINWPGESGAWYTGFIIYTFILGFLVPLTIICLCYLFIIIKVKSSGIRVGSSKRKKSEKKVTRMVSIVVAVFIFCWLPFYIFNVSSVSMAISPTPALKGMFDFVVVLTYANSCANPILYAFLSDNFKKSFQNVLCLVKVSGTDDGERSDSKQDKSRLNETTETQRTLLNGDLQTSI
Outline: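 Dual-tracer internalization in CHO cells stably expressing N-terminally tagged hsst2 (90000–120000 cells/well, plated the day before). Acid wash at pH 5 removed surface-bound activity; nonspecific uptake was taken with 5 µM TOC; triplicates. EC50 is expressed relative to [125I]TOC.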

[6] = target: T2, Somatostatin receptor type 1; assay: In vitro inhibitory concentration against somatostatin receptor type 1 expressed in CHO-K1 cells using [125I][Leu8,D-Trp22,Tyr25] somatostatin 28 as radioligand; (n=2); outline: as §1
[7] = target: T1, Somatostatin receptor type 3; assay: In vitro inhibition of [125I][Leu8,D-Trp22,Tyr25] somatostatin 28 binding to human somatostatin receptor type 3 expressed in CCL39 cells; (n=2); outline: as §1
[8] = target: T3, Somatostatin receptor type 4; assay: In vitro inhibition of [125I][Leu8,D-Trp22,Tyr25] somatostatin 28 binding to human somatostatin receptor type 4 expressed in CCL39 cells; (n=2); outline: as §1
[9] = target: T2, Somatostatin receptor type 1; assay: In vitro inhibition of [125I][Leu8,D-Trp22,Tyr25] somatostatin 28 binding to human somatostatin receptor type 1 expressed in CHO-K1 cells; (n=5)
[10] = target: T3, Somatostatin receptor type 4; assay: In vitro inhibition of [125I][Leu8,D-Trp22,Tyr25] somatostatin 28 binding to human somatostatin receptor type 4 expressed in CCL39 cells; (n=5)
[11] = target: T1, Somatostatin receptor type 3; assay: In vitro inhibition of [125I][Leu8,D-Trp22,Tyr25] somatostatin 28 binding to human somatostatin receptor type 3 expressed in CCL39 cells; (n=5)

Structure (SMILES): C[C@@H](O)[C@@H]1NC(=O)[C@H](CCCCN)NC(=O)[C@@H](Cc2c[nH]c3ccccc23)NC(=O)[C@H](Cc2ccc(O)cc2)NC(=O)[C@@H](NC(=O)[C@@H](Cc2ccccc2)NC(=O)CN2CCN(CC(=O)O)CCN(CC(=O)O)CCN(CC(=O)O)CC2)CSSC[C@@H](C(=O)N[C@H](CO)[C@@H](C)O)NC1=O [EDOTREOTIDE]
- IC50 [1]: 880 nM
- IC50 [2]: > 10000 nM
- IC50 [3]: 393 nM
- IC50 [4]: > 1000 nM

Structure (SMILES): C[C@H](O)[C@@H](CO)NC(=O)[C@@H]1CSSC[C@H](NC(=O)[C@H](N)Cc2ccccc2)C(=O)N[C@@H](Cc2ccc(O)cc2)C(=O)N[C@H](Cc2c[nH]c3ccccc23)C(=O)N[C@@H](CCCCN)C(=O)N[C@@H]([C@@H](C)O)C(=O)N1
- IC50 [6]: > 1000 nM
- IC50 [7]: 330 nM
- IC50 [8]: 346 nM

Structure (SMILES): C[C@H](O)[C@@H](CO)NC(=O)[C@@H]1CSSC[C@H](NC(=O)[C@H](N)Cc2ccccc2)C(=O)N[C@@H](Cc2ccc(O)c(I)c2)C(=O)N[C@H](Cc2c[nH]c3ccccc23)C(=O)N[C@@H](CCCCN)C(=O)N[C@@H]([C@@H](C)O)C(=O)N1
- IC50 [9]: > 1000 nM
- IC50 [10]: 729 nM
- IC50 [11]: 186 nM

Structure (SMILES): C[C@@H](O)[C@H](NC(=O)[C@@H]1CSSC[C@H](NC(=O)[C@H](N)Cc2ccccc2)C(=O)N[C@@H](Cc2ccc(O)c([123I])c2)C(=O)N[C@H](Cc2c[nH]c3ccccc23)C(=O)N[C@@H](CCCCN)C(=O)N[C@@H]([C@@H](C)O)C(=O)N1)C(=O)O
- EC50 [5]: 1.7 nM

Next, values leading:

- EC50 ([5]; cho): 1.81 nM
Structure (SMILES): C[C@@H](O)[C@H](NC(=O)[C@@H]1CSSC[C@H](NC(=O)[C@@H](Cc2ccccc2)NC[C@]2(O)OC[C@H](O)[C@@H](O[C@@H]3O[C@@H](CO)[C@@H](O[C@@H]4O[C@@H](CO)[C@@H](O)[C@H](O)[C@@H]4O)[C@H](O)[C@@H]3O)[C@@H]2O)C(=O)N[C@@H](Cc2ccc(O)c([123I])c2)C(=O)N[C@H](Cc2c[nH]c3ccccc23)C(=O)N[C@@H](CCCCN)C(=O)N[C@@H]([C@@H](C)O)C(=O)N1)C(=O)O

- EC50 ([5]; cho): 2.13 nM
Structure (SMILES): C[C@@H](O)[C@H](NC(=O)[C@@H]1CSSC[C@H](NC(=O)[C@@H](Cc2ccccc2)NC[C@]2(O)OC[C@H](O)[C@@H](O[C@@H]3O[C@@H](CO)[C@@H](O)[C@H](O)[C@@H]3O)[C@@H]2O)C(=O)N[C@@H](Cc2ccc(O)c([123I])c2)C(=O)N[C@H](Cc2c[nH]c3ccccc23)C(=O)N[C@@H](CCCCN)C(=O)N[C@@H]([C@@H](C)O)C(=O)N1)C(=O)O

- EC50 ([5]; cho): 1.12 nM
Structure (SMILES): C[C@@H](O)[C@H](CO)NC(=O)[C@@H]1CSSC[C@H](NC(=O)[C@@H](Cc2ccccc2)NC[C@]2(O)OC[C@H](O)[C@@H](O[C@@H]3O[C@@H](CO)[C@@H](O)[C@H](O)[C@@H]3O)[C@@H]2O)C(=O)N[C@@H](Cc2ccc(O)c([123I])c2)C(=O)N[C@H](Cc2c[nH]c3ccccc23)C(=O)N[C@@H](CCCCN)C(=O)N[C@@H]([C@@H](C)O)C(=O)N1

- EC50 ([5]; cho): 1.43 nM
Structure (SMILES): C[C@@H](O)[C@H](CO)NC(=O)[C@@H]1CSSC[C@H](NC(=O)[C@@H](Cc2ccccc2)NC[C@]2(O)OC[C@H](O)[C@@H](O)[C@@H]2O)C(=O)N[C@@H](Cc2ccc(O)c([123I])c2)C(=O)N[C@H](Cc2c[nH]c3ccccc23)C(=O)N[C@@H](CCCCN)C(=O)N[C@@H]([C@@H](C)O)C(=O)N1
